# Laboratory results reported in ChEMBL document CHEMBL5260808, “Design of Phthalazinone Amide Histamine H1 Receptor Antagonists for Use in Rhinitis” (ACS Med Chem Lett, 2017).
# The source made the active and inactive calls. The calls are words filed in the database; no cut-off is given here.
# Legend:
# [1] = biological target: T1, Alpha-1A adrenergic receptor (Homo sapiens, UniProt P35348); assay: Antagonist activity against recombinant human adrenergic alpha1A receptor expressed in Rat1 cells incubated for 30 mins by FLIPR analysis; format: cell-based
# T1 sequence (P35348 whole entry): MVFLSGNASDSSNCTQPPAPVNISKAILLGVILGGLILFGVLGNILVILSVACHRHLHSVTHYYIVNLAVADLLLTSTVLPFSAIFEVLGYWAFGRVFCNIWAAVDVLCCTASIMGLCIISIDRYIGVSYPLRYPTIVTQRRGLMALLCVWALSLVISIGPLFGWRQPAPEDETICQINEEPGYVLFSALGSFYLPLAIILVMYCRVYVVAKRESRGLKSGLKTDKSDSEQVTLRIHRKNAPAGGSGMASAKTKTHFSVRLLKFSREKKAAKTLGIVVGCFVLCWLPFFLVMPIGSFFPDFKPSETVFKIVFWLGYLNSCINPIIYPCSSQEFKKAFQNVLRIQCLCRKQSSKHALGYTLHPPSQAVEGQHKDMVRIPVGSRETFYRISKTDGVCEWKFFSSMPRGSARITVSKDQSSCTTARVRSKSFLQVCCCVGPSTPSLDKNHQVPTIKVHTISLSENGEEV
# In short: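 Human α1A or α1B adrenoceptor in fibroblast cells. Plate-based calcium imaging.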
# [2] = Distribution coefficient, log D of compound in n-octanol and phosphate buffered saline at pH 7.4 by HPLC analysis; format: physicochemical
# [3] = biological target: Voltage-gated inwardly rectifying potassium channel KCNH2 (Homo sapiens, UniProt Q12809); assay: Displacement of [3H]dofetilide from human ERG expressed in CHO-K1 cell membrane measured after 45 mins by topcount scintillation counting method; format: toxicity, cell membranes
# Chain of Voltage-gated inwardly rectifying potassium channel KCNH2 (Q12809 whole entry): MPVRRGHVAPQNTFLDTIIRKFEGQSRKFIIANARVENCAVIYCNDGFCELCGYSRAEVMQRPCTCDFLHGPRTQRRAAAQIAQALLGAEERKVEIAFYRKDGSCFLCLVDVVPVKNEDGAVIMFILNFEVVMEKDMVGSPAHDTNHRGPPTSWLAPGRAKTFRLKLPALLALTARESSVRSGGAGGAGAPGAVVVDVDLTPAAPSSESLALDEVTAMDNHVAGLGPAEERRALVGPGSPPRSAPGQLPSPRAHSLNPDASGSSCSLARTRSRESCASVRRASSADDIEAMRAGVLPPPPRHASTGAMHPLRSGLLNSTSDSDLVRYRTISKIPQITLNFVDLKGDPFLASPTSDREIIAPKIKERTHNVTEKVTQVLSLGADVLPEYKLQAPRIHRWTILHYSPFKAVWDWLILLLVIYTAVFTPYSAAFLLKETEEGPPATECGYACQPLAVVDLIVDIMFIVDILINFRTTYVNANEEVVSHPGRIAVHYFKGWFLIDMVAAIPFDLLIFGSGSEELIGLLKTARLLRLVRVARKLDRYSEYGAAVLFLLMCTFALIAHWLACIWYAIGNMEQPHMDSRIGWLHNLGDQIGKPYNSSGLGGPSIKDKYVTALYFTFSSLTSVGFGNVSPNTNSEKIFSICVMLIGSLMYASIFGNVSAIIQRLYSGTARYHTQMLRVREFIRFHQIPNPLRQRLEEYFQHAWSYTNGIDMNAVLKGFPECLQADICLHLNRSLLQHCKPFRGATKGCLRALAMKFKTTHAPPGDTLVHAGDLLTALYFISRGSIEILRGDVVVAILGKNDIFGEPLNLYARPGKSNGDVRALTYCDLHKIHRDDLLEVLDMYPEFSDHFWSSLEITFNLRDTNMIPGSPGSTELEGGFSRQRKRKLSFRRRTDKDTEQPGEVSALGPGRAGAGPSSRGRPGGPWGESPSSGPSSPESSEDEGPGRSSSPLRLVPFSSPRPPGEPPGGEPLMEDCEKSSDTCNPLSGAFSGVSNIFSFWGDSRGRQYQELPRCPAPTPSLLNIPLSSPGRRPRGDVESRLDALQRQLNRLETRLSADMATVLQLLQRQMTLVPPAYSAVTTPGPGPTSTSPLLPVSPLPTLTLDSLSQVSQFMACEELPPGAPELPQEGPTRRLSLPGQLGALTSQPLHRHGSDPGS
# Histamine H1 receptor [4] = biological target: T2, Histamine H1 receptor (Homo sapiens, UniProt P35367); assay: Antagonist potency at human H1 receptor; conditions: read-out: pA2 (converted)
# T2 sequence (P35367 whole entry): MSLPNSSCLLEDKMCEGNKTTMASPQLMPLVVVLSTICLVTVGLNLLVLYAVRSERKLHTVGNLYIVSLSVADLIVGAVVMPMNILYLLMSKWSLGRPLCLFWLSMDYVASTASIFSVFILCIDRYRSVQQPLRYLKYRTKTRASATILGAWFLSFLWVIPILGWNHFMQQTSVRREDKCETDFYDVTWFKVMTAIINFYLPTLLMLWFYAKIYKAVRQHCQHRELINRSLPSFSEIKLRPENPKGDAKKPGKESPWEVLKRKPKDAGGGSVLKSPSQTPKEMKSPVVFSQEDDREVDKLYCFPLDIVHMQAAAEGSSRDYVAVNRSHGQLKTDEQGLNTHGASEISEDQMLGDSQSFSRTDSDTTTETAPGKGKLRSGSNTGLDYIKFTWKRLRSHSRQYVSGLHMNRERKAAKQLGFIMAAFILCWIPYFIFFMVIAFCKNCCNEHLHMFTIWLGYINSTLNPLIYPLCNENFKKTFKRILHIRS
# Histamine H1 receptor [5] = biological target: T2, Histamine H1 receptor; assay: Antagonist activity against recombinant human H1 receptor expressed in CHO cells incubated for 30 mins by FLIPR analysis; format: cell-based
# [6] = biological target: T3, Alpha-1B adrenergic receptor (Homo sapiens, UniProt P35368); assay: Antagonist activity against recombinant human adrenergic alpha1B receptor expressed in CHO cells incubated for 30 mins by FLIPR analysis; format: cell-based
# T3 sequence (P35368 whole entry): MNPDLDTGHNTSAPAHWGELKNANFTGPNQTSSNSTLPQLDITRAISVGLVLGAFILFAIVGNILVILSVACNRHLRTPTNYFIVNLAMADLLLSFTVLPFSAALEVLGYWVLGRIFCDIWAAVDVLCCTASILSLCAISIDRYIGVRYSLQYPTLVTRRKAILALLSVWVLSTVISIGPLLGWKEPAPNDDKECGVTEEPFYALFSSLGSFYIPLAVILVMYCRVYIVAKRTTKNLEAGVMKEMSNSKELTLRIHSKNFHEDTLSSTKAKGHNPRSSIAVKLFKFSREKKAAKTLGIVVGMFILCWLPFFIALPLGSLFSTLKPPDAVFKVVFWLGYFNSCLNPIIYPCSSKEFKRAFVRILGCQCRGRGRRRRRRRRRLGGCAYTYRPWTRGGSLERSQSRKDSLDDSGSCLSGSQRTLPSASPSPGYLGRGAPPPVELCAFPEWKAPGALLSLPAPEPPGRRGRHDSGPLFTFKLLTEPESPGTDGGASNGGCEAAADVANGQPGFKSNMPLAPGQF
# Cavia porcellus [7] = assay: Antihistamine activity against conscious unrestrained ovalbumin and aluminum hydroxide sensitized guinea pigs assessed as inhibition of histamine-induced nasal congestion at 1 mg/ml, intranasal measured after 1 to 24 hrs relative to control; format: functional, organism-based; conditions: time 1-24 hrs
# In short: (§1)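 Guinea pigs dosed intranasally with a 1 mg/mL solution (25 μL/nostril). Bilateral histamine challenge (15 or 10 mM, 25 μL/nostril, light isoflurane anesthesia) given 1 and 24 h after dosing. […] Comparison with vehicle-pretreated/histamine-challenged controls; mean ± SEM, n = 16–27 per group; p < 0.05.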
# [8] = biological target: D(2) dopamine receptor (Homo sapiens) (UniProt P14416); assay: Inhibition of human dopamine D2S receptor at 1 uM relative to control
# Chain of D(2) dopamine receptor (Homo sapiens) (P14416 whole entry): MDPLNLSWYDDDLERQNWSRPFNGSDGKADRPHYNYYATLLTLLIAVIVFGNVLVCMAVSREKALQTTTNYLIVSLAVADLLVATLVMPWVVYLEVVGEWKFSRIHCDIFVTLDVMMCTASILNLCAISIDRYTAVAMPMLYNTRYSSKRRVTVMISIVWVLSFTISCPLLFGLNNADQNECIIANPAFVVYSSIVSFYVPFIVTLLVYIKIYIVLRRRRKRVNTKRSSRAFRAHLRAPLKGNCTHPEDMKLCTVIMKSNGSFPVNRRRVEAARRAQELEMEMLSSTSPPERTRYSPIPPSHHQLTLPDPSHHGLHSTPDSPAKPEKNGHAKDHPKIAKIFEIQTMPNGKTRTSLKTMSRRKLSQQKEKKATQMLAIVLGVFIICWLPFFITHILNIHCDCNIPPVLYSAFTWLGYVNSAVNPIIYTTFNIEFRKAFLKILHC
# [9] = biological target: 5-hydroxytryptamine receptor 7 (Homo sapiens) (UniProt P34969); assay: Inhibition of human 5-HT7 receptor at 1 uM relative to control
# Chain of 5-hydroxytryptamine receptor 7 (Homo sapiens) (P34969 whole entry): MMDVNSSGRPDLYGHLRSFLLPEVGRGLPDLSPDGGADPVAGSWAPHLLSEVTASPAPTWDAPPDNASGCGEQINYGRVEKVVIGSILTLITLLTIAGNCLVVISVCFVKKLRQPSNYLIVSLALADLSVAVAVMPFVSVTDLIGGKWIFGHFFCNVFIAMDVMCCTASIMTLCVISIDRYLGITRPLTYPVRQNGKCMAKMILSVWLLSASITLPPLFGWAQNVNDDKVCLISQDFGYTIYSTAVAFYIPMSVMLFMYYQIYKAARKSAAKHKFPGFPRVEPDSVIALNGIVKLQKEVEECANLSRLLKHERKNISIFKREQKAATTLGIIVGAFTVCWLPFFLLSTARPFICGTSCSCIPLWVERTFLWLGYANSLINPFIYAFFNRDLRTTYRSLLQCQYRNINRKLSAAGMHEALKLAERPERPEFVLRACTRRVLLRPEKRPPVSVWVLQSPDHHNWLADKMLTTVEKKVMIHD
# [10] = biological target: 5-hydroxytryptamine receptor 2A (Homo sapiens) (UniProt P28223); assay: Inhibition of human 5-HT2A receptor at 1 uM relative to control
# Chain of 5-hydroxytryptamine receptor 2A (Homo sapiens) (P28223 whole entry): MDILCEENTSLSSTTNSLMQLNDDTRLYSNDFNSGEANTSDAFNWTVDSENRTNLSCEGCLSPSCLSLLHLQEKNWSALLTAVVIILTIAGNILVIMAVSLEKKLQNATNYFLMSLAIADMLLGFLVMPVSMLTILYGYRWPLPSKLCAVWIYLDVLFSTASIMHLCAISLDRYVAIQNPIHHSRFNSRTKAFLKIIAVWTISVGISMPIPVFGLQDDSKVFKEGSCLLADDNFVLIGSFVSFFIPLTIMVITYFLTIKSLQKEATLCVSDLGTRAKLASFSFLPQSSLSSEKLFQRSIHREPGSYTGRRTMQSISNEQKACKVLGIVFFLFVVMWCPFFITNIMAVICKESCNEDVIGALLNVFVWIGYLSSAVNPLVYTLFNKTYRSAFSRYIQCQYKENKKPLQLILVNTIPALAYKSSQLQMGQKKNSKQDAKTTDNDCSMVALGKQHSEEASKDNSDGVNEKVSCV
# [11] = biological target: D(1A) dopamine receptor (Homo sapiens) (UniProt P21728); assay: Inhibition of human dopamine D1 receptor at 1 uM relative to control
# Chain of D(1A) dopamine receptor (Homo sapiens) (P21728 whole entry): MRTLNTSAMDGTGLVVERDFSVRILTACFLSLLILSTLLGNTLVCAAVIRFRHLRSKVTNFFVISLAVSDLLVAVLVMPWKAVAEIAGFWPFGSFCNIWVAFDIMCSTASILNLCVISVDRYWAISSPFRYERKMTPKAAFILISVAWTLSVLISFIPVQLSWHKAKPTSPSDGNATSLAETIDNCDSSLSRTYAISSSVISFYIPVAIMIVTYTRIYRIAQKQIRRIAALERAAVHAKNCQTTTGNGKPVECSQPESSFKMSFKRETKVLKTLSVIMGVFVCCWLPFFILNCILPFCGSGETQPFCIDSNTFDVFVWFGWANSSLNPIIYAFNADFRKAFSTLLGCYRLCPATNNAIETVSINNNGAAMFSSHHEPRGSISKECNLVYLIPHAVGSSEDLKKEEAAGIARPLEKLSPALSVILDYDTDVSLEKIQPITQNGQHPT
# [12] = biological target: 5-hydroxytryptamine receptor 6 (Homo sapiens) (UniProt P50406); assay: Inhibition of human 5-HT6 receptor at 1 uM relative to control
# Chain of 5-hydroxytryptamine receptor 6 (Homo sapiens) (P50406 whole entry): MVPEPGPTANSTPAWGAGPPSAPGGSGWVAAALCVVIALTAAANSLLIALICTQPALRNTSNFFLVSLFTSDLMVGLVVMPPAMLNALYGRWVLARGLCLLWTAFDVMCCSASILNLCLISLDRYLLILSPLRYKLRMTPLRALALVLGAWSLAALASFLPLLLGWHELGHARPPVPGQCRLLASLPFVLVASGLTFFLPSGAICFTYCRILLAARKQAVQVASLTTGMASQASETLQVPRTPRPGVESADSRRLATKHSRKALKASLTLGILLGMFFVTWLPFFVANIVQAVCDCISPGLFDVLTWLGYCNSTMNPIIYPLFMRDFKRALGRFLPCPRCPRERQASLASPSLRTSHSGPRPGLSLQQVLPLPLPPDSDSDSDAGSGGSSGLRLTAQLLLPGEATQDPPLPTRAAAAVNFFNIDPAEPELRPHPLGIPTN
# Cavia porcellus [13] = assay: Antihistamine activity against conscious unrestrained ovalbumin and aluminum hydroxide sensitized guinea pigs assessed as inhibition of histamine-induced nasal congestion by measuring time duration of action at 1 mg/ml, intranasal measured after 1 to 24 hrs; format: functional; conditions: time 1-24 hrs; in short: as §1
# [14] = Ratio of drug level in rat brain to blood at 1 mg/kg, iv bolus dose measured after 5 mins
# [15] = Drug uptake in rat brain at 1 mg/kg, iv bolus dose; format: ADME, organism-based; conditions: in vivo
# In short: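 Rats given a 1 mg/kg intravenous bolus. Brain and blood sampled at 5 min; brain–blood ratio and brain concentration determined, n = 3.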
# [16] = Elimination half life in Beagle dog at 2 mg/kg, po and 1 mg/kg, iv; format: ADME, organism-based, Canis lupus familiaris; conditions: in vivo, read-out: beta t1/2 (converted)
# In short: (§2)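 Male CD Sprague–Dawley rats and Beagle dogs. Solution in H2O–PEG200–DMSO (50:45:5), given iv at 1 mg/kg, and po at 3 mg/kg (rat) or 2 mg/kg (dog). Vss and elimination half-life derived after iv dosing.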
# [17] = Volume of distribution at steady state in CD Sprague-Dawley rat at 3 mg/kg, po and 1 mg/kg, iv; format: ADME, organism-based; conditions: in vivo; in short: as §2
# [18] = Elimination half life in CD Sprague-Dawley rat at 3 mg/kg, po and 1 mg/kg, iv; format: ADME, organism-based; conditions: in vivo, read-out: beta t1/2 (converted); in short: as §2
# [19] = Volume of distribution at steady state in Beagle dog at 2 mg/kg, po and 1 mg/kg, iv; format: ADME, organism-based, Canis lupus familiaris; conditions: in vivo; in short: as §2
# [20] = Drug absorption into hepatic portal vein of CD Sprague-Dawley rat at 3 mg/kg, po; format: ADME, organism-based; conditions: read-out: Drug absorption
# In short: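 Male CD Sprague–Dawley rats dosed orally at 3 mg/kg. Absorption measured into the hepatic portal vein.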
# [21] = Oral bioavailability in CD Sprague-Dawley rat at 300 mg/kg; format: ADME, organism-based; conditions: in vivo
# In short: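 Male CD Sprague–Dawley rats dosed orally at 300 mg/kg. Vehicle was H2O–PEG200–DMSO (50:45:5). Oral bioavailability determined from blood concentrations.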
# [22] = Drug metabolism in rat liver microsomes assessed as rate of metabolism; format: ADME
# [23] = Elimination in sc dosed dog urine; format: ADME, organism-based, Canis lupus familiaris; conditions: read-out: Drug excretion
# In short: (§3)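 Beagle dogs dosed iv at 1 mg/kg, or subcutaneously in one dog. Parent compound measured in urine.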
# [24] = Drug metabolism in human hepatocytes assessed as metabolite formation at 10 uM measured after 3 hrs by LC-MS/MS analysis; format: ADME, cell-based, Hepatocyte
# In short: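 Cryopreserved human hepatocytes incubated with compound (10 μM initial) for 3 h. Metabolites detected and profiled by LC–MS/MS.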
# [25] = Drug metabolism in human liver microsomes assessed as rate of metabolism; format: ADME
# [26] = Drug metabolism in dog liver microsomes assessed as rate of metabolism; format: ADME, Canis lupus familiaris
# [27] = Elimination in iv dosed dog urine; format: ADME, organism-based, Canis lupus familiaris; conditions: read-out: Drug excretion; in short: as §3
# [28] = Drug metabolism in mouse liver microsomes assessed as rate of metabolism; format: ADME
# [29] = Drug metabolism in monkey intestinal microsomes assessed as rate of metabolism; format: ADME, Macaca mulatta, Intestine; conditions: rhesus monkey
# In short: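 Intestinal microsomes from monkey; in vitro rate of metabolism given in mL/min/g.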
# [30] = Bioavailability in human; format: ADME, organism-based; conditions: in vivo
Compound,Ki [1] [nM],logD [2],Kb (Histamine H1 receptor [4]) [nM],Ki (Histamine H1 receptor [5]) [nM],Ki [6] [nM],IC50 [3] [nM],further results
COCCCC(=O)NCCN1CCC[C@@H]1Cn1nc(Cc2ccc(Cl)cc2)c2ccccc2c1=O,–,–,–,–,–,–,Activity (Cavia porcellus [7]): Active; inhibition [8]: > 50%; inhibition [9]: > 50%; inhibition [10]: > 50%; inhibition [11]: > 50%; inhibition [12]: > 50%
COCCCC(=O)NCCN1CCC[C@@H]1Cn1nc(Cc2ccc(Cl)cc2)c2ccccc2c1=O.O=C(O)C(F)(F)F,–,3.5,–,–,–,–,Time (Cavia porcellus [13]): <48 h; Kp at 5 min [14]: 0.18; Drug uptake [15]: 121 ng/g; half-life [16]: 30 min; Vdss [17]: 0.7 L/kg; half-life [18]: 12 min; Vdss [19]: 1.1 L/kg
COCCCC(=O)NCCN1CCC[C@@H]1Cn1nc(Cc2ccc(Cl)cc2)c2ccccc2c1=O.Cl,–,–,–,–,–,–,Time (Cavia porcellus [13]): <48 h; Fa [20]: 3%; bioavailability [21]: < 3%; Drug metabolism [22]: 50 mL/min/g; dose excreted [23]: < 3%; Drug metabolism [24]: Metabolite_Detected; Drug metabolism [25]: 25 mL/min/g; Drug metabolism [26]: 12 mL/min/g; dose excreted [27]: < 3%; Drug metabolism [28]: 50 mL/min/g; CLint scaled [29]: > 50 mL/min/g
O=C(NCCN1CCC[C@@H]1Cn1nc(Cc2ccc(Cl)cc2)c2ccccc2c1=O)C1CCCC1,79.4,3.9,0.316,3.98,79.4,50.1,–
COCC(=O)NCCN1CCC[C@@H]1Cn1nc(Cc2ccc(Cl)cc2)c2ccccc2c1=O,50.1,3.1,0.2,1.26,31.6,200,–
CN1CCCC(n2nc(Cc3ccc(Cl)cc3)c3ccccc3c2=O)CC1 (stereo unspecified) [AZELASTINE],–,2.3,–,–,–,–,bioavailability [30]: 40%
O=C(NCCN1CCC[C@@H]1Cn1nc(Cc2ccc(Cl)cc2)c2ccccc2c1=O)C1CCOCC1,200,3.3,0.794,10,–,794,–

# Second part, led by results:
Ki [1] [nM],logD [2],Kb (Histamine H1 receptor [4]) [nM],Ki (Histamine H1 receptor [5]) [nM],Ki [6] [nM],Compound,IC50 [3] [nM],further results
31.6,3.7,0.631,0.794,79.4,CCCC(=O)NCCN1CCC[C@@H]1Cn1nc(Cc2ccc(Cl)cc2)c2ccccc2c1=O,63.1,–
31.6,3.5,0.1,3.16,126,COCCCC(=O)N(C)CCN1CCC[C@@H]1Cn1nc(Cc2ccc(Cl)cc2)c2ccccc2c1=O,398,–
15.8,3.4,0.251,0.631,15.8,CCC(=O)NCCN1CCC[C@@H]1Cn1nc(Cc2ccc(Cl)cc2)c2ccccc2c1=O,200,–
6.31,2.5,0.501,0.794,10,COCCNC(=O)CCCN1CCC[C@@H]1Cn1nc(Cc2ccc(Cl)cc2)c2ccccc2c1=O,39.8,–
3.98,3.2,0.132,3.98,63.1,CC(C)C(=O)NCCN1CCC[C@@H]1Cn1nc(Cc2ccc(Cl)cc2)c2ccccc2c1=O,398,–
7.94,3.2,0.501,0.794,63.1,COCCC(=O)NCCN1CCC[C@@H]1Cn1nc(Cc2ccc(Cl)cc2)c2ccccc2c1=O,398,–
10,3.3,0.158,5.01,31.6,CCCNC(=O)CCCN1CCC[C@@H]1Cn1nc(Cc2ccc(Cl)cc2)c2ccccc2c1=O,1.58,–
